Screening results as filed in PubChem BioAssay.
VIM-2 inhibitor – VIM-2 metallo-beta-lactamase inhibitors, primary screen, biochemical, epi-absorbance readout, Pseudomonas aeruginosa enzyme; purified VIM-2, nitrocefin hydrolysis, epi-absorbance fluorescence; inhibition, % at 5.6 µM; 290,000 compounds, 0.89% hits; AID 1527, 2009;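 active = inhibition above the mean of all tested compounds plus 3 SD, cutoff set per screening run, cut at about 7.5% in these data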;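 note: red hydrolysis product quenches plate fluorescence so inhibitors raise well fluorescence; 0% = enzyme with DMSO and 100% = DMSO without enzyme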
HCV core dimer – inhibitors of HCV core protein dimerization, primary screen, biochemical, TR-FRET, high-throughput; inhibition, % at 5 µM; 300,000 compounds, 0.33% hits; TR-FRET GST/Flag-core106 dimerization, 1536-well;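 active = inhibition above the mean of all tested compounds plus 3 SD, set per screening campaign, cut at about 45% in these data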
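System: GST-tagged and Flag-tagged HCV core protein residues 1-106 / Input: core106 proteins, GST 13.5 nM and Flag 17 nM / Buffer or medium: KF-containing HEPES buffer, pH 7.45, DTT, CHAPS, BSA / Probe or stimulus: Eu-anti-GST and XL665-anti-Flag labelled anti-tag antibodies / Schedule: 4 h, 22.5 °C incubation / Technique: TR-FRET 671 and 617 nm emission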
DNA FID counter – compounds displacing fluorescent DNA intercalator, primary screen, artefact control for HCV NS3 helicase inhibitor project, biochemical, FID fluorescence. DNA fluorescent intercalator displacement. inhibition, % at 7.9 µM. 290,000 compounds, 0.17% hits; in the data active = inhibition above about 37%;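 note: 0% = vehicle and 100% = reference compound; higher means more ethidium bromide displaced from hairpin DNA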
IMP-1 inh-1 – IMP-1 metallo-beta-lactamase inhibitors, primary screen, biochemical, epi-absorbance readout, Pseudomonas aeruginosa enzyme; inhibition, % at 5.6 µM; 290,000 compounds, 0.45% hits; metallo-beta-lactamase IMP-1 (Pseudomonas aeruginosa); purified IMP-1, nitrocefin hydrolysis, epi-absorbance fluorescence;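 active = inhibition above the mean plus 3 SD of all compounds in the same screening run, cut at about 4.5% in these data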;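 note: 0% = IMP-1 with DMSO and 100% = DMSO wells lacking enzyme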
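System: Purified recombinant IMP-1 metallo-beta-lactamase enzyme | Measured by: Fluorescence quenching readout, ex 480/em 530 nm | Replication: Singlicate | Incubation: 15 min preincubation plus 25 min reaction at 25 °C | Evaluation: Percent inhibition from optical density relative to buffer-blank wells | Benchmarks: DMSO with and without IMP-1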
IMP-1 inh-2 – IMP-1 metallo-beta-lactamase inhibitors, confirmation, selectivity assay for selective VIM-2 inhibitor project, biochemical, epi-absorbance readout, triplicate. shares compounds with VIM-2 inhibitor. purified IMP-1, nitrocefin hydrolysis, epi-absorbance fluorescence. inhibition, % at 5.6 µM. 1,300 tested, under 10 active. AID 1856, 2009; call rule not given here;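 note: 0% = enzyme with vehicle and 100% = vehicle without enzyme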
VIM-2 FRET inh – VIM-2 inhibitors in FRET format, confirmation, artefact control for selective VIM-2 inhibitor project, biochemical, epi-absorbance artifact exclusion | shares compounds with VIM-2 inhibitor | purified VIM-2, CCF2 FRET substrate hydrolysis | 1,300 compounds, 23% hits | inhibition, % at 5.6 µM | AID 1857, 2009;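 active = inhibition above the mean of all tested compounds plus 3 SD, cut at about 19% in these data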;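 note: 0% = VIM-2 plus DMSO and 100% = no enzyme wells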
TEM-1 counter – TEM-1 serine beta-lactamase inhibitors, counter-screen for VIM-2 inhibitor project, biochemical, epi-absorbance, HTS. AID 1866, 2009. shares compounds with VIM-2 inhibitor. inhibition, % at 5.6 µM. Purified TEM-1, nitrocefin hydrolysis, epi-absorbance fluorescence. 1,300 compounds, 3% hits;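 active = inhibition above that campaign's mean inhibition plus 3 SD, cut at about 0.46% in these data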;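 note: 0% = TEM-1 with DMSO and 100% = TEM-1 with 100 µM potassium clavulanate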
Target sequence (P62593 whole entry, looked up): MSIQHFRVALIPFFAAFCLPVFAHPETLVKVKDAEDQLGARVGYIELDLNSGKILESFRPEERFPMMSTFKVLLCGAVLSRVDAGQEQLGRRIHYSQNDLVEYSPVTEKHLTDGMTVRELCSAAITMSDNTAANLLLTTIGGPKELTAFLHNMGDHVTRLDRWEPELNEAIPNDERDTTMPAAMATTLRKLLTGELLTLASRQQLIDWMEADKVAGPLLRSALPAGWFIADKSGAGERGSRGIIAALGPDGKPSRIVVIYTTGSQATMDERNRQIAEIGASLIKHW
VIM-2 inh conf – VIM-2 metallo-beta-lactamase inhibitors, confirmation, biochemical, epi-absorbance, hits shared with IMP-1 screen | shares compounds with VIM-2 inhibitor | purified VIM-2, nitrocefin hydrolysis | inhibition, % at 5.6 µM | 1,300 compounds, 96% hits;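 active = inhibition of the VIM-2 beta-lactamase enzyme above about 11% from the earlier first-round screen, limit read from the data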;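 note: 0% = VIM-2 with DMSO and 100% = buffer wells without enzyme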
An asterisk follows results filed as active. Most compounds without a hit are left out; they make up all but 1.6% or so of the library.

`Cc1cc(OCC(=O)Nc2cccnc2)c2c(C)c(C)c(=O)oc2c1` gave VIM-2 inhibitor 61*, HCV core dimer 14, DNA FID counter -17, IMP-1 inh-1 0, IMP-1 inh-2 -2, VIM-2 FRET inh -4, TEM-1 counter -5 and VIM-2 inh conf 68*.
`O=C(CSc1ccsc1[N+](=O)[O-])N1CCCCCC1` gave VIM-2 inhibitor -1, HCV core dimer 3, DNA FID counter 2 and IMP-1 inh-1 -3.
CCC[C@@H](CNC)NC[C@H](Cc1ccccc1)NCCCCc1ccccc1 was read as VIM-2 inhibitor 56*, HCV core dimer -16, DNA FID counter 29, IMP-1 inh-1 -2, IMP-1 inh-2 -3, VIM-2 FRET inh 1, TEM-1 counter -7 and VIM-2 inh conf 66*.
`Cc1sc2ncnc(NCCc3ccc(S(N)(=O)=O)cc3)c2c1C` gave VIM-2 inhibitor 19*, HCV core dimer -6, DNA FID counter -4, IMP-1 inh-1 -6, IMP-1 inh-2 -3, VIM-2 FRET inh -5, TEM-1 counter -7 and VIM-2 inh conf 16*.
c1ccc2[nH]c(CN3CCCCC3)nc2c1 was read as VIM-2 inhibitor -7, HCV core dimer 5, DNA FID counter -5 and IMP-1 inh-1 -2.
CN1CCN(CCCNC(=O)c2cc3c(=O)n(C)c4ccccc4c3s2)CC1 was read as VIM-2 inhibitor 21*, HCV core dimer 4, DNA FID counter 22, IMP-1 inh-1 3, IMP-1 inh-2 -3, VIM-2 FRET inh 1, TEM-1 counter -7 and VIM-2 inh conf 29*.
COC(=O)c1sccc1NC(=O)C1C2C=CC(O2)C1C(=O)O (configuration not stated) was read as VIM-2 inhibitor -3, HCV core dimer 7, DNA FID counter 0 and IMP-1 inh-1 -2.
For COc1ccc(NS(=O)(=O)c2cccc(C(=O)NNC(=O)c3ccccc3O)c2)cc1 the results were HCV core dimer -1.
CCc1cc(=O)oc2c(C)c(OC(C)C(=O)NCCCn3ccnc3)ccc12 (configuration not stated) was read as VIM-2 inhibitor 20*, HCV core dimer -22, DNA FID counter -4, IMP-1 inh-1 -1, IMP-1 inh-2 -2, VIM-2 FRET inh -7, TEM-1 counter -6 and VIM-2 inh conf 30*.
For CCc1nc(Nc2ccncc2)c2oc3ccccc3c2n1 the results were VIM-2 inhibitor 44*, HCV core dimer 3, DNA FID counter 12, IMP-1 inh-1 1, IMP-1 inh-2 -3, VIM-2 FRET inh 2, TEM-1 counter -6 and VIM-2 inh conf 54*.
For CCOc1ccc(NC(=O)CN2C(=O)S/C(=C/c3cccn3C)C2=O)cc1 the results were VIM-2 inhibitor -3, HCV core dimer 2, DNA FID counter 12 and IMP-1 inh-1 -4.
`O=C(Nc1ccc(N2CCN(Cc3ccccc3)CC2)cc1)c1ncn[nH]1` gave VIM-2 inhibitor 13*, HCV core dimer -5, DNA FID counter -1, IMP-1 inh-1 -1, IMP-1 inh-2 -4, VIM-2 FRET inh -1, TEM-1 counter -6 and VIM-2 inh conf 25*.
O=C(C1CCC(CNS(=O)(=O)c2cccs2)CC1)N1CCN(c2ccc(Cl)cc2)CC1 (configuration not stated) was read as VIM-2 inhibitor -2, HCV core dimer 21, DNA FID counter -53 and IMP-1 inh-1 -3.
COC(=O)c1sccc1NC(=S)N1CCN(c2ccccc2)CC1 was read as VIM-2 inhibitor -2, HCV core dimer 2, DNA FID counter -6 and IMP-1 inh-1 -2.
Screening CN(C)S(=O)(=O)c1cccc(NC(=S)N/N=C/C(c2ccccc2)c2ccccc2)c1 returned VIM-2 inhibitor 21*, HCV core dimer 9, DNA FID counter -1, IMP-1 inh-1 -6, IMP-1 inh-2 -3, VIM-2 FRET inh 35*, TEM-1 counter -8 and VIM-2 inh conf 23*.
`C=CCSc1nc2c(C(=O)OCC)nnn2c2ccccc12` gave VIM-2 inhibitor 28*, DNA FID counter -23, IMP-1 inh-1 -3, IMP-1 inh-2 -4, VIM-2 FRET inh -4, TEM-1 counter -11 and VIM-2 inh conf 39*.
Screening Cc1ccc(C)c(SCC(=O)OCC(=O)NCc2ccccc2)c1 returned VIM-2 inhibitor -2, HCV core dimer -3, DNA FID counter -11 and IMP-1 inh-1 -1.
CCOc1ccccc1Nc1cc(C)nc2nc(C)nn12 was read as VIM-2 inhibitor 15*, HCV core dimer 0, DNA FID counter -3, IMP-1 inh-1 -4, IMP-1 inh-2 -2, VIM-2 FRET inh -1, TEM-1 counter 0.5* and VIM-2 inh conf 28*.
For CCn1c(=O)c2cc(C(=O)NCCN(C)C)sc2c2ccccc21 the results were VIM-2 inhibitor 13*, HCV core dimer 0, DNA FID counter 4, IMP-1 inh-1 -1, IMP-1 inh-2 -2, VIM-2 FRET inh 1, TEM-1 counter -5 and VIM-2 inh conf 20*.
`CCOC(=O)c1c(C)n(C)c2ccc(OCC(O)Cn3c(C)nc4ccccc43)cc12` (configuration not stated) gave VIM-2 inhibitor -2, HCV core dimer -5, DNA FID counter -15 and IMP-1 inh-1 -6.
`COc1ccc(CCNc2nc(C)nc3c2oc2ccccc23)cc1OC` gave VIM-2 inhibitor 5, HCV core dimer -4, DNA FID counter -23 and IMP-1 inh-1 -3.
`COc1ccccc1N1CCN(C(=O)CSc2nnc3c4ccccc4n(CC(=O)O)c3n2)CC1` gave VIM-2 inhibitor 3, HCV core dimer 1, DNA FID counter -33 and IMP-1 inh-1 -1.
O=C(O)C(NC(=O)c1ccccc1)=C(Cl)Cl was read as VIM-2 inhibitor 23*, HCV core dimer -7, DNA FID counter -1, IMP-1 inh-1 -4, IMP-1 inh-2 -3, VIM-2 FRET inh 44*, TEM-1 counter -5 and VIM-2 inh conf 25*.
`CC1(C)CC(=O)C=C(Nc2ccc(F)cc2)C1` gave VIM-2 inhibitor -5, HCV core dimer -2, DNA FID counter 2 and IMP-1 inh-1 -4.
